# From PubChem
# The full list was thinned out, with hits kept by preference.
# bCat KO growth = beta-catenin-lacking colon tumor cell growth suppression; HCT116 beta-catenin knockout viability, CellTiter-Glo, 60 h; active compounds read low; viability, % at 10 µM; 140,000 compounds, 1.5% hits; AID 818;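 active = viability at or under a set limit, the compound median less 4 SD, cut at about 6% in these data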;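 also: 0% = Hyamine 1622 control at 20 µM and 100% = untreated cell control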
# HCT116 PTEN-null = PTEN-deleted cell growth suppression; HCT116 PTEN-null viability, CellTiter-Glo, 60 h; active compounds read low; viability, % at 10 µM; 140,000 compounds, 1.2% hits; AID 827;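 active = viability at or below a set limit, 4 SD under the median of all tested compounds, cut at about 3.7% in these data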;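 also: PTEN knockout HCT116 line with beta catenin targeted HCT116 as companion control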
# HUVEC inhibit = inhibitors of human endothelial cell proliferation. HUVEC proliferation, CellTiter-Glo luminescence, 72 h; active compounds read low. viability, % at 10 µM (by protocol). 86,000 compounds, 1.1% hits. AID 648;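 active = viability at or below 30%; inactive = viability above 30%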;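 also: 100% = median luminescence of DMSO-only cell control wells on each plate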
# Lung fibro prol = blocks proliferation of human lung fibroblasts. LL 47 human lung fibroblast viability, ATP luminescence; active compounds read low. viability, % at 10 µM. 85,000 compounds, 1.1% hits;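 active = viability at or below 50% in the single dose screen; inactive = viability above 50%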;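 also: compound exposure lasted 72 h before the ATP readout; 100% = median luminescence of untreated cell-only wells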
#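 Material: human LL 47 lung fibroblast cells; quantity: 1,150 cells/well; medium: IMEM plus 15% FBS; doses: 0.1% DMSO in all compound wells; timing: overnight attachment after seeding, then 72 h compound exposure at 37 °C; detection: CellTiter-Glo luminescence; measure: % viability of median cell-only signal; controls: cell-only wells, no compound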
# H69AR growth 86K = growth inhibitors of human H69AR lung tumor cells; H69AR lung tumor viability, ATP luminescence, 72 h; active compounds read low; viability, % at 10 µM; 85,000 compounds, 6% hits; AID 598;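 active = viability at or below 40%; inactive = viability above 40%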;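 also: multidrug resistant small cell line overexpressing MRP-1 efflux transporter; 100% = mean luminescence of untreated control wells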
# Active calls of the source: *; / = not tested or not shown.
SMILES,bCat KO growth,HCT116 PTEN-null,HUVEC inhibit,Lung fibro prol,H69AR growth 86K
O=C(NCCO)C(c1ccccc1)c1ccccc1,86,95,98,/,36*
COc1ccc(CCC(=O)Nc2ccc(-c3noc(-c4ccc(OC)c(OC)c4)n3)cc2)cc1,100,109,94,98,78
O=C1CC(c2cccc(Cl)c2)Cc2nc(N3CCN(c4ccccc4)CC3)ncc21 (stereo not drawn),79,77,85,92,97
Cc1nc(NCCc2ccc(S(N)(=O)=O)cc2)c2c3c(sc2n1)CCC3,84,86,/,/,/
Cc1nn2c(Nc3ccc(F)cc3)c3c(nc2c1-c1ccccc1)CCC3,93,80,/,/,/
COC(=O)C1C(=O)c2c([nH]c(C(=O)OCC3CCCO3)c2C)CC1C (stereo not drawn),110,107,99,99,95
O=C(COC(=O)c1cc([N+](=O)[O-])ccc1NCCO)c1ccccc1,91,104,/,/,/
CCOc1ccc2c(C)nc(NC3=NC(C)(C)C=C(C)N3)nc2c1,12,9,79,83,94
COc1ccc(N2CCN(Cc3cc(=O)oc4cc(-c5ccccc5)c(O)cc34)CC2)cc1,14,6,32,7.6*,3.1*
COc1cc2c3nnc(-c4ccc(F)cc4)c-3cn(Cc3cccc(C)c3)c2cc1OC,82,74,2.3*,3.2*,1.1*
O=C(Nc1cccc(F)c1)C1CCN(C(=O)c2ccc(Br)cc2)CC1,69,69,92,102,34*
c1ccc(-c2nc(NCC3CCCO3)c3ccccc3n2)nc1 (stereo not drawn),6.0*,6,/,/,/
CNc1nc(Nc2ccc(Br)cc2)nc(N)c1[N+](=O)[O-],82,84,/,/,/
Cc1cc(N)n2ncc(-c3ccc(Cl)cc3)c2n1,55,52,36,46*,42
CCCCNC(=O)c1cc2c(-c3ccc(Cl)cc3)nn(C)c2s1,91,91,75,62,36*
CCCCn1c(SCc2ccc(Cl)cc2)nc2c1c(=O)[nH]c(=O)n2C,91,79,59,90,27*
CCOc1ccccc1C(=O)Nc1cc(Cl)ccc1O,57,66,50,99,30*
O=C(Nc1ccc(Cl)cc1)c1cnc(-c2ccccc2)nc1-c1ccccc1,0.9*,2.7*,/,/,/
O=C(Nc1nnc(COc2ccccc2)s1)C1CCN(S(=O)(=O)c2ccc(Cl)cc2)CC1,89,87,77,81,33*
N#Cc1ccsc1NC(=O)CSc1ncnc2ccccc12,36,47,83,78,38*
CCOC(=O)N1CCN(C(=O)c2ccc3c(=O)n(Cc4ccc(Cl)cc4)c(=S)[nH]c3c2)CC1,68,64,53,93,13*
COC(=O)c1c(-c2ccc(Br)cc2)noc1N,49,38,89,80,29*
CCn1c(SCC(=O)Nc2sc3c(c2C#N)CCCC3)nnc1-c1ccncc1,97,94,99,97,0.9*
Cc1ccc(C(=O)/C=C\NCc2ccccc2)cc1,96,88,/,/,/
O=C(COc1ccc2c(c1)CCC2)N1CCc2ccccc21,77,78,80,89,81
SMILES,bCat KO growth,HCT116 PTEN-null,HUVEC inhibit,Lung fibro prol,H69AR growth 86K
O=C(CN1CCCN(S(=O)(=O)c2ccc(Br)cc2)CC1)Nc1ccc2c(c1)OCO2,75,74,89,93,12*
Cc1ccccc1NS(=O)(=O)c1ccc(F)cc1,104,113,83,93,98
O=C(c1ccc2snnc2c1)N1CCSCC1,101,102,92,/,35*
Cc1ccc(OCC(=O)N/N=C/c2cccn2C)cc1,97,98,97,105,103
CN(C)CCNC(=O)/C(=C/c1ccc(-c2cccc([N+](=O)[O-])c2)o1)NC(=O)c1ccccc1,39,29,/,/,/
O=C(Nc1cccc(NC(=O)c2ccccc2[N+](=O)[O-])n1)c1ccccc1[N+](=O)[O-],86,79,/,/,/
N#Cc1cnn(-c2ncnc3sc4c(c23)CCCC4)c1N,85,80,/,/,/
O=Cc1ccccc1Oc1ccccc1,91,93,/,/,/
CCn1c2ccccc2c2cc(NC(=O)CSc3nnnn3-c3ccccc3)ccc21,94,91,73,79,20*
COc1cc(-c2nnc3sc(-c4ccncc4)nn23)cc(OC)c1OC,/,/,74,99,61
CC(NC(=O)CCSc1nc(-c2ccc3c(c2)OCO3)cc(C(F)(F)F)n1)c1ccccc1 (stereo not drawn),68,62,72,107,42
O=C(/C=C/c1ccccc1)NC(=S)NNC(=O)c1ccco1,39,43,77,78,25*
COc1cc2c(cc1NC(=O)CSc1nnc(Cc3cccs3)n1Cc1ccco1)oc1ccccc12,40,46,78,92,37*
O=C(CCCNC(=O)/C(=C/c1ccc(F)cc1)NC(=O)c1ccccc1)OCc1ccccc1,94,79,/,/,/
c1ccc(-n2ncc3c(N4CCN(CCOc5cccc6ccccc56)CC4)ncnc32)cc1,69,68,73,96,77
O=C(NNC(=O)c1cc(O)c(O)c(O)c1)NC1CCCCC1,70,73,/,/,/
O=C(/C=C/c1ccccc1)c1ccc2c3c(cccc13)CC2,1.4*,1.8*,/,/,/
CC(C)Oc1cccc(C(=O)NC(=S)Nc2ccccc2)c1,92,92,/,/,/
COc1ccc(CCNC(=O)C2CCN(Cc3nc(-c4ccc(Cl)cc4)oc3C)CC2)cc1OC,/,/,84,100,101
Cn1c(=O)c2c(SCC(=O)NCC3CCCO3)nc(-c3cccs3)nc2n(C)c1=O (stereo not drawn),/,/,89,96,29*
O=C(CSc1ncnc2ccccc12)Nc1ccc(N2CCOCC2)cc1,96,100,80,96,76
CN1CC=C2C(C#N)=C(N)C(C#N)(C#N)C(c3cccc(Cl)c3Cl)C2C1 (stereo not drawn),84,89,71,78,15*
Cc1nn2c(NCCCN3CCOCC3)c3c(nc2c1-c1ccccc1)CCC3,100,89,92,91,47
Cc1cc(C)nc(NS(=O)(=O)c2ccc(NC(=O)c3cccs3)cc2)n1,81,93,97,93,103
CNC(=O)COC(=O)c1cc(NC(=O)c2ccco2)c(OC)c(OC)c1,86,99,/,/,/
Cn1c2ccccc2c(=O)c2c(=O)n(C3CCCCC3)c(-c3ccco3)nc21,4.1*,3.4*,/,/,/
CC(C)Cn1c(CCCNC(=O)c2ccc(F)cc2)nc2ccccc21,83,94,100,106,70
O=C(c1ccc(Cl)cc1)c1oc2ccccc2c1CS(=O)(=O)c1ccccc1,73,64,/,/,/
Cc1noc(C)c1S(=O)(=O)N1CCC(C(=O)N2CCN(c3ccccc3Cl)CC2)CC1,65,79,98,102,8.4*
COC(=O)NC(=S)Nc1ccc(Oc2ccc(Cl)cc2Cl)c(Cl)c1,23,26,57,103,24*
